Measurements published in ChEMBL document CHEMBL4014344, “Discovery of the Soluble Guanylate Cyclase Stimulator Vericiguat (BAY 1021189) for the Treatment of Chronic Heart Failure” (J Med Chem, 2017).
The source made the active and inactive calls. The rule behind the calls is not given here.

Key:
[1] = Inhibition of phenylephrine-induced contractions in dog femoral vein after 15 to 20 mins post phenylephrine-induced contraction; format: functional, tissue-based, Canis lupus familiaris
[2] = Volume of distribution at steady state in iv dosed Wistar rat after 24 hrs by LC-MS analysis; format: ADME, organism-based; conditions: in vivo, read-out: Vdss
Summary of the method: (§1)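 Male Wistar rats and female beagle dogs. iv in plasma/DMSO (rat) or H2O/PEG 400/EtOH (dog). Oral gavage in H2O/PEG 400/EtOH for both. Rats jugular-catheterised ≥1 d before dosing. Usually >10 blood samples, at least two after 24 h. Plasma quantified by LC-MS with internal standard. CL, t1/2, Vss and F calculated from plasma curves. Blood clearance via blood/plasma ratio (20 min blood incubation).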

[3] = Clearance in iv dosed Wistar rat blood after 24 hrs by LC-MS analysis; format: ADME, organism-based; conditions: whole blood; summary of the method: as §1
[4] = Clearance in iv dosed Beagle dog blood after 24 hrs by LC-MS analysis; format: ADME, organism-based, Canis lupus familiaris; conditions: whole blood; summary of the method: as §1
[5] = Terminal half life in iv dosed Wistar rat blood after 24 hrs by LC-MS analysis; format: ADME, organism-based; conditions: whole blood, read-out: beta t1/2 (converted); summary of the method: as §1
[6] = Oral bioavailability in Wistar rat administered via oral gavage after 24 hrs by LC-MS analysis; format: ADME, organism-based; conditions: in vivo; summary of the method: as §1
[7] = target: T1, Cytochrome P450 2B6 (Homo sapiens, UniProt P20813); test: Inhibition of human liver microsomes CYP2B6 using bupropion as substrate; format: ADME
T1 sequence (P20813 whole entry): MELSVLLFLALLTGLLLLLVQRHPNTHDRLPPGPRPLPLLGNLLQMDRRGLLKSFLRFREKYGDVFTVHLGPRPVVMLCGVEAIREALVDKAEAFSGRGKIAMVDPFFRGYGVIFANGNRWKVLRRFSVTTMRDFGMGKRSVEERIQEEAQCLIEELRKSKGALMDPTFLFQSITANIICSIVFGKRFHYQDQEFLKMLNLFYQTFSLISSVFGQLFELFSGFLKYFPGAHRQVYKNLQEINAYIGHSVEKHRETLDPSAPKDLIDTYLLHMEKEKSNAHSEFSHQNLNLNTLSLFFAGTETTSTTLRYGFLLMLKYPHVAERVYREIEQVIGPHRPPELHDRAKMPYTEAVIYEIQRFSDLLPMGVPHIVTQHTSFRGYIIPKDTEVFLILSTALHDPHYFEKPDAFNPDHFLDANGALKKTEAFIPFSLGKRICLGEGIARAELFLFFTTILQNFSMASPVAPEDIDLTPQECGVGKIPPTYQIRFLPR

[8] = target: T2, Cytochrome P450 2C8 (Homo sapiens, UniProt P10632); test: Inhibition of human liver microsomes CYP2C8 using amodiaquine as substrate; format: ADME
T2 sequence (P10632 whole entry): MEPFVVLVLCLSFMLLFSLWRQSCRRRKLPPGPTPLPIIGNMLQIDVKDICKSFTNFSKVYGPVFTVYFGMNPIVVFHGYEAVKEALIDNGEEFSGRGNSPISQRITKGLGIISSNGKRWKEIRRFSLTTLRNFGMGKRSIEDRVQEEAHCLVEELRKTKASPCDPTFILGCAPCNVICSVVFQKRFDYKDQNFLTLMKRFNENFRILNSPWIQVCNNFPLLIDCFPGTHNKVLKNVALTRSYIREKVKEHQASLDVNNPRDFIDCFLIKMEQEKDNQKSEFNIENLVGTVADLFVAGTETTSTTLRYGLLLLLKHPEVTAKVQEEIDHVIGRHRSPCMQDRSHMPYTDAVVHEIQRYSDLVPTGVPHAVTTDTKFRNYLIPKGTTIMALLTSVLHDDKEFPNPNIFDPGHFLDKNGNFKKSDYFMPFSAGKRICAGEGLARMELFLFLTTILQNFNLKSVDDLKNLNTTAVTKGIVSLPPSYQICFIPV

[9] = target: Cytochrome P450 2C19 (Homo sapiens, UniProt P33261); test: Inhibition of human liver microsomes CYP2C19 using S-mephenytoin as substrate; format: ADME
Sequence of Cytochrome P450 2C19 (P33261 whole entry): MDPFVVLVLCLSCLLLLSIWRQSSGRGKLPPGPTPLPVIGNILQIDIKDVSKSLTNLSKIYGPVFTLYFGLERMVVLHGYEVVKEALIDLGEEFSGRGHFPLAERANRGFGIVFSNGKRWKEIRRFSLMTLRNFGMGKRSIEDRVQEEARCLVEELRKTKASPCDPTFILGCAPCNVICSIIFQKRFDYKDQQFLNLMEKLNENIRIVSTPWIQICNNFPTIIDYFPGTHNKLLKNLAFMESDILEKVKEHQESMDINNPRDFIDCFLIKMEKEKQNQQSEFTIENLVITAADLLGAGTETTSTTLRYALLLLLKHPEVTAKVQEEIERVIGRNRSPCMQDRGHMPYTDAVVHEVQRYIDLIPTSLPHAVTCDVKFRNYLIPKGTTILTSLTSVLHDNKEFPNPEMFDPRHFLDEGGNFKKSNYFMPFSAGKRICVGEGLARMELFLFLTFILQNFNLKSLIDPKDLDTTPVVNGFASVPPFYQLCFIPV

[10] = target: T3, Cytochrome P450 3A4 (Homo sapiens, UniProt P08684); test: Inhibition of human liver microsomes CYP3A4 using midazolam as substrate; format: ADME
T3 sequence (P08684 whole entry): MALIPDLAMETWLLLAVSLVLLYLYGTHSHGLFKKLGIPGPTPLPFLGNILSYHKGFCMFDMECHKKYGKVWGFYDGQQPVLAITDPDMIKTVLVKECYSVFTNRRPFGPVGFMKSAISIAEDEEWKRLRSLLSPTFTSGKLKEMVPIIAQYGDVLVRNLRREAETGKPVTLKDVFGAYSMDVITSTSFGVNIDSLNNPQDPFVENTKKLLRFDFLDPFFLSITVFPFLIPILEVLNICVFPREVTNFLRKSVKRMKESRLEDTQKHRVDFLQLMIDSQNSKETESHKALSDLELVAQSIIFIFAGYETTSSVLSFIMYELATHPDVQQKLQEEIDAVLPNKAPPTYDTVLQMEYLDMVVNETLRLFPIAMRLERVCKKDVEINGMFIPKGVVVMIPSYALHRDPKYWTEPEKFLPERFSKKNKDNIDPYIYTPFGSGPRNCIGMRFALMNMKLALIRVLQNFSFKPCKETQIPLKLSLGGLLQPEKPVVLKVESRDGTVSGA

[11] = target: T3, Cytochrome P450 3A4; test: Inhibition of human liver microsomes CYP3A4 using midazolam as substrate preincubated with compound followed by substrate addition; format: ADME
[12] = target: T3, Cytochrome P450 3A4; test: Inhibition of human liver microsomes CYP3A4 using testosterone as substrate; format: ADME
[13] = Stimulation of rat sGC expressed in CHO cells using GTP as substrate assessed as increase in cGMP formation treated for 6 mins by luminescence assay; format: cell-based
Summary of the method: (§2)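 CHO reporter cells overexpressing sGC, cultured 1 or 2 d, then loaded 3 h with coelenterazine in calcium-free Tyrode. Compound serial dilutions applied 6 min. Calcium added (final 3 mM) and luminescence read for 40 s by CCD camera. SNAP co-applied at 30 or 100 nM where stated. ODQ condition: 10 μM ODQ pretreatment for 3 h.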

[14] = Stimulation of rat sGC expressed in CHO cells using GTP as substrate assessed as increase in cGMP formation treated for 6 mins in presence of 30 nM SNAP by luminescence assay; format: cell-based; summary of the method: as §2
[15] = Stimulation of rat sGC expressed in CHO cells using GTP as substrate assessed as increase in cGMP formation treated for 6 mins in presence of sGC inhibitor ODQ by luminescence assay; format: cell-based; summary of the method: as §2
[16] = tested on: Aorta; test: Inhibition of phenylephrine-induced contractions in Chinchilla rabbit aortic rings administered at the beginning of the last resting period of 28 mins; format: functional; conditions: Oryctolagus cuniculus
[17] = tested on: Rattus norvegicus; test: Antihypertensive activity in L-NAME-treated renin transgenic rat co-expressing RenTG(mRRen2)27 assessed as reduction in plasma ANP levels at 3 to 10 mg/kg administered qd via oral gavage up to 21 days; format: functional, organism-based
Summary of the method: (§3)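 Male RenTG(mRRen2)27 rats, 8 weeks old, given L-NAME in drinking water (50 mg/L) throughout. Randomised to placebo (2 mL/kg qd, n = 20) or 3 and 10 mg/kg/day po by gavage qd (n = 15 per group). Tail-cuff blood pressure on day 0, 7, 14 and 21. Plasma taken at day 22 end. Unpaired t test, mean ± SEM.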

[18] = tested on: Rattus norvegicus; test: Antihypertensive activity in L-NAME-treated renin transgenic rat co-expressing RenTG(mRRen2)27 assessed as reduction in Kim-1 expression at 3 to 10 mg/kg administered qd via oral gavage up to 21 days; format: functional, organism-based; summary of the method: as §3
[19] = tested on: Rattus norvegicus; test: Effect on mortality in L-NAME-treated renin transgenic rat co-expressing RenTG(mRRen2)27 assessed as survival rate at 3 mg/kg administered qd via oral gavage up to 21 days (reference value: 25%); format: functional; conditions: 504 h

COC(=O)Nc1c(N)nc(-c2nn(Cc3ccccc3F)c3ncc(F)cc23)nc1N [VERICIGUAT]
IC50 [1]: 3070 nM | Vd [2]: 1 L/kg | clearance [3]: 5 mL/min/kg | clearance [4]: 3.33 mL/min/kg | half-life [5]: 3.4 h | bioavailability [6]: 65% | IC50 [7]: > 50000 nM | IC50 [8]: > 50000 nM | IC50 [9]: > 50000 nM | IC50 [10]: > 50000 nM | IC50 [11]: > 50000 nM | IC50 [12]: > 50000 nM | EC50 [13]: 1000 nM | EC50 [14]: 39 nM | EC50 [15]: 256 nM | IC50 [16]: 692 nM | Activity [17]: Active | Activity [18]: Active | survival at 3 mg/kg [19]: 70%
